Data: ChEMBL document CHEMBL2331324, “Synthesis and biological evaluation of guanidino analogues of roscovitine” (Eur J Med Chem, 2013)

Key:
[1] = target: Homeodomain-interacting protein kinase 3 (Homo sapiens) (UniProt Q9H422); experiment: Inhibition of recombinant HIPK3 (unknown origin) assessed as residual activity using [gamma-33P]ATP as substrate at 1 uM
Procedure, shortened: (§1)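 Recombinant kinase panel screened at 1 µM in duplicate. Reactions started with [γ-33P]ATP (800 cpm/pmol) at 5, 20 or 50 µM, chosen to sit at or below each enzyme's ATP Km. Stopped with phosphoric acid and spotted onto P81 filters. Result given as residual kinase activity.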

[2] = target: Dual specificity tyrosine-phosphorylation-regulated kinase 2 (Homo sapiens) (UniProt Q92630); experiment: Inhibition of recombinant DYRK2 (unknown origin) assessed as residual activity using [gamma-33P]ATP as substrate at 1 uM; procedure, shortened: as §1
[3] = target: MAP kinase-interacting serine/threonine-protein kinase 2 (Homo sapiens) (UniProt Q9HBH9); experiment: Inhibition of recombinant MNK2 (unknown origin) assessed as residual activity using [gamma-33P]ATP as substrate at 1 uM
MAP kinase-interacting serine/threonine-protein kinase 2 (Homo sapiens), sequence (Q9HBH9 whole entry, looked up): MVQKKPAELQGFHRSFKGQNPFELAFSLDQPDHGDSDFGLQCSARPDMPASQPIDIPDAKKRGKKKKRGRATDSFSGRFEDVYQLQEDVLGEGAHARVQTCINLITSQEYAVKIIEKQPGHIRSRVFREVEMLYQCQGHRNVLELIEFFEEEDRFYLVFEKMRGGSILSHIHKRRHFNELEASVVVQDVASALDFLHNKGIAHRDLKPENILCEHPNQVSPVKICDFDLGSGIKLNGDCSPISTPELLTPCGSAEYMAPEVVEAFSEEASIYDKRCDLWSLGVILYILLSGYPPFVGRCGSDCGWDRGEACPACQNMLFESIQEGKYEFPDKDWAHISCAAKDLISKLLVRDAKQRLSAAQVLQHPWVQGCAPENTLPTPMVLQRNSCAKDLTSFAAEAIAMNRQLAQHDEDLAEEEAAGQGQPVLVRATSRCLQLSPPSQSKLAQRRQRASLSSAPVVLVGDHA
Procedure, shortened: (§2)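 Selectivity panel run under previously published conditions. Screened at 1 μM in duplicate. Reactions started with [γ-33P]ATP (800 cpm/pmol) at 5, 20 or 50 μM, chosen to be at or below each enzyme's ATP Km. Stopped with phosphoric acid, spotted onto P81 filters. Result expressed as residual kinase activity.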

[4] = target: Myosin light chain kinase, smooth muscle (Homo sapiens) (UniProt Q15746); experiment: Inhibition of recombinant SMMLCK (unknown origin) assessed as residual activity using [gamma-33P]ATP as substrate at 1 uM
Procedure, shortened: (§3)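 Kinase panel screen with each compound at 1 µM, in duplicate. Reactions were started with [γ-33P]ATP (800 cpm/pmol) at 5, 20 or 50 µM, chosen per enzyme to be at or below its ATP Km. Reactions were stopped with phosphoric acid and spotted onto P81 filters. Results are given as residual kinase activity.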

[5] = target: Dual specificity mitogen-activated protein kinase kinase 2 (Homo sapiens) (UniProt P36507); experiment: Inhibition of recombinant MKK2 (unknown origin) assessed as residual activity using [gamma-33P]ATP as substrate at 1 uM; procedure, shortened: as §2
[6] = target: MAP kinase-activated protein kinase 2 (Homo sapiens) (UniProt P49137); experiment: Inhibition of recombinant MAPKAPK2 (unknown origin) assessed as residual activity using [gamma-33P]ATP as substrate at 1 uM; procedure, shortened: as §2
MAP kinase-activated protein kinase 2 (Homo sapiens), sequence (P49137 whole entry, looked up): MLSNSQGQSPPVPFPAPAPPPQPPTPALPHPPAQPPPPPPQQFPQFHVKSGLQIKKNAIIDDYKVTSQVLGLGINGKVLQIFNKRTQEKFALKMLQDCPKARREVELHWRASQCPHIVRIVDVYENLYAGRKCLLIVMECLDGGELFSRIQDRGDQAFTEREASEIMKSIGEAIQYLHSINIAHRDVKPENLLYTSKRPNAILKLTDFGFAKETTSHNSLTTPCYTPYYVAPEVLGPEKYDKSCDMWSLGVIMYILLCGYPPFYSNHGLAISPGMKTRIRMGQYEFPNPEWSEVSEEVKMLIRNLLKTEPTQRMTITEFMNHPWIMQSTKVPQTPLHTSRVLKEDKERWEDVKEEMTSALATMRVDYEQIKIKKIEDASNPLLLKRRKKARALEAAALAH

[7] = target: Serine/threonine-protein kinase pim-1 (Homo sapiens) (UniProt P11309); experiment: Inhibition of recombinant PIM1 (unknown origin) assessed as residual activity using [gamma-33P]ATP as substrate at 1 uM; procedure, shortened: as §2
[8] = target: 5'-AMP-activated protein kinase catalytic subunit alpha-2 (Homo sapiens) (UniProt P54646); experiment: Inhibition of recombinant AMPK (unknown origin) assessed as residual activity using [gamma-33P]ATP as substrate at 1 uM; procedure, shortened: as §1
[9] = target: Mitogen-activated protein kinase 15 (Homo sapiens) (UniProt Q8TD08); experiment: Inhibition of recombinant ERK8 (unknown origin) assessed as residual activity using [gamma-33P]ATP as substrate at 1 uM; procedure, shortened: as §1
[10] = target: Tyrosine-protein kinase JAK2 (Homo sapiens) (UniProt O60674); experiment: Inhibition of recombinant JAK2 (unknown origin) assessed as residual activity using [gamma-33P]ATP as substrate at 1 uM; procedure, shortened: as §1
[11] = target: Ephrin type-B receptor 2 (Homo sapiens) (UniProt P29323); experiment: Inhibition of recombinant EPH-B2 (unknown origin) assessed as residual activity using [gamma-33P]ATP as substrate at 1 uM; procedure, shortened: as §1
[12] = target: Serine/threonine-protein kinase PAK 6 (Homo sapiens) (UniProt Q9NQU5); experiment: Inhibition of recombinant PAK6 (unknown origin) assessed as residual activity using [gamma-33P]ATP as substrate at 1 uM; procedure, shortened: as §2
Serine/threonine-protein kinase PAK 6 (Homo sapiens), sequence (Q9NQU5 whole entry, looked up): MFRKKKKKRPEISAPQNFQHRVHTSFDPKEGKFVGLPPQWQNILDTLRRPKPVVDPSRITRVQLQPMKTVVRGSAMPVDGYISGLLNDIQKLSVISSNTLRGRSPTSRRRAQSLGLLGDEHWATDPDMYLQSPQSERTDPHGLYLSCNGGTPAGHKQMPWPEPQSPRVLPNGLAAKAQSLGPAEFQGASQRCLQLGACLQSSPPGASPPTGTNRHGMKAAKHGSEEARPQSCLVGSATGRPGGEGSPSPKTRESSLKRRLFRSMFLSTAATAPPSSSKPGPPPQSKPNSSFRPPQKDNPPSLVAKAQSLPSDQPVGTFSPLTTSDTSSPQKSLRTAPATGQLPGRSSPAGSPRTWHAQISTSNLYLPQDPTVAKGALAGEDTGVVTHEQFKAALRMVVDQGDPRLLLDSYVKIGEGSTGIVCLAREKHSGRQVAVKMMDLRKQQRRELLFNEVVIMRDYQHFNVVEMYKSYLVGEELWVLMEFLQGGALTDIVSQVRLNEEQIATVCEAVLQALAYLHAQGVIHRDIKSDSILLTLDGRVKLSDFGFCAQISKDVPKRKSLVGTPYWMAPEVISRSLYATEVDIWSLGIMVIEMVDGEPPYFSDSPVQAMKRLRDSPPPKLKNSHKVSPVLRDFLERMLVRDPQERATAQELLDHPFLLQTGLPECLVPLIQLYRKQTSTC

[13] = target: Dual specificity mitogen-activated protein kinase kinase 6 (Homo sapiens) (UniProt P52564); experiment: Inhibition of recombinant MKK6 (unknown origin) assessed as residual activity using [gamma-33P]ATP as substrate at 1 uM; procedure, shortened: as §2
Dual specificity mitogen-activated protein kinase kinase 6 (Homo sapiens), sequence (P52564 whole entry): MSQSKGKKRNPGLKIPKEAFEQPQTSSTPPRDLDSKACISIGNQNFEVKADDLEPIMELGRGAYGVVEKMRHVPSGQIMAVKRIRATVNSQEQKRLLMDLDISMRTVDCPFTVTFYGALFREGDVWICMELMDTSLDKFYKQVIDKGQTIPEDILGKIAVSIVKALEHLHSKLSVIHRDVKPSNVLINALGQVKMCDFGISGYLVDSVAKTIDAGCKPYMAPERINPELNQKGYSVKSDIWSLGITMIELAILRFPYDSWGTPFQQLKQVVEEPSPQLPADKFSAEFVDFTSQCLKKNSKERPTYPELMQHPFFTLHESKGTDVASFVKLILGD

[14] = target: Tyrosine-protein kinase BTK (Homo sapiens) (UniProt Q06187); experiment: Inhibition of recombinant BTK (unknown origin) assessed as residual activity using [gamma-33P]ATP as substrate at 1 uM; procedure, shortened: as §1
[15] = target: Calcium/calmodulin-dependent protein kinase kinase 2 (Homo sapiens) (UniProt Q96RR4); experiment: Inhibition of recombinant CAMKKbeta (unknown origin) assessed as residual activity using [gamma-33P]ATP as substrate at 1 uM; procedure, shortened: as §1
[16] = target: Serine/threonine-protein kinase BRSK2 (Homo sapiens) (UniProt Q8IWQ3); experiment: Inhibition of recombinant BRSK2 (unknown origin) assessed as residual activity using [gamma-33P]ATP as substrate at 1 uM; procedure, shortened: as §1
[17] = target: Mitogen-activated protein kinase 13 (Homo sapiens) (UniProt O15264); experiment: Inhibition of recombinant p38 MAPKdelta (unknown origin) assessed as residual activity using [gamma-33P]ATP as substrate at 1 uM; procedure, shortened: as §3
Mitogen-activated protein kinase 13 (Homo sapiens), sequence (O15264 whole entry): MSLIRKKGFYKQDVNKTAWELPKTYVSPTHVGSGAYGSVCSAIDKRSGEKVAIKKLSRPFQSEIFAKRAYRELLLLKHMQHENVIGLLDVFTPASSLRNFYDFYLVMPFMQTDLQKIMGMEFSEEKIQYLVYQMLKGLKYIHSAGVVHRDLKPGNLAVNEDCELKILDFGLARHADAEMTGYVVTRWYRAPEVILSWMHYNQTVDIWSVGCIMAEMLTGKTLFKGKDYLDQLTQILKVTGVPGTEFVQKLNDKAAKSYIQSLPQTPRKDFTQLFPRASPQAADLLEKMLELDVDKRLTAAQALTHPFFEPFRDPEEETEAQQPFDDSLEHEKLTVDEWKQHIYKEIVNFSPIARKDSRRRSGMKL

[18] = target: Serine/threonine-protein kinase PAK 2 (Homo sapiens) (UniProt Q13177); experiment: Inhibition of recombinant PAK2 (unknown origin) assessed as residual activity using [gamma-33P]ATP as substrate at 1 uM; procedure, shortened: as §2
[19] = target: Maternal embryonic leucine zipper kinase (Homo sapiens) (UniProt Q14680); experiment: Inhibition of recombinant MELK (unknown origin) assessed as residual activity using [gamma-33P]ATP as substrate at 1 uM; procedure, shortened: as §2
Maternal embryonic leucine zipper kinase (Homo sapiens), sequence (Q14680 whole entry, looked up): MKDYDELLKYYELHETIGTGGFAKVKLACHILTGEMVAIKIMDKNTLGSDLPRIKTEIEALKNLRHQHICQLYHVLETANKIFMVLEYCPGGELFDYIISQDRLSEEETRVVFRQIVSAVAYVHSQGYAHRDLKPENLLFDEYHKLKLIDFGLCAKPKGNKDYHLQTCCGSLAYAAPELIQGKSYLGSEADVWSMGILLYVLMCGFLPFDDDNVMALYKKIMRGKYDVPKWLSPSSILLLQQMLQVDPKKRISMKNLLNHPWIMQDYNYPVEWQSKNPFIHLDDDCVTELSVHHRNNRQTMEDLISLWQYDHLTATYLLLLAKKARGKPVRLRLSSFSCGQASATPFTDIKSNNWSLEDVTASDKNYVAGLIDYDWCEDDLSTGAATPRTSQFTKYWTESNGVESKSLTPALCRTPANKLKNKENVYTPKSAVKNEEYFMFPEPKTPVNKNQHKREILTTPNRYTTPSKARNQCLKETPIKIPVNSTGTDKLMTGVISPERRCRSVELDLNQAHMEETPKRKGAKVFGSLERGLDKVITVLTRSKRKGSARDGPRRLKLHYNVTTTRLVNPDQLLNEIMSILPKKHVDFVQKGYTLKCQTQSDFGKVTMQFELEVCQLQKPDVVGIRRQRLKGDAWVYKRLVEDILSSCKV

[20] = target: MAP/microtubule affinity-regulating kinase 3 (Homo sapiens) (UniProt P27448); experiment: Inhibition of recombinant MARK3 (unknown origin) assessed as residual activity using [gamma-33P]ATP as substrate at 1 uM; procedure, shortened: as §2
MAP/microtubule affinity-regulating kinase 3 (Homo sapiens), sequence (P27448 whole entry, looked up): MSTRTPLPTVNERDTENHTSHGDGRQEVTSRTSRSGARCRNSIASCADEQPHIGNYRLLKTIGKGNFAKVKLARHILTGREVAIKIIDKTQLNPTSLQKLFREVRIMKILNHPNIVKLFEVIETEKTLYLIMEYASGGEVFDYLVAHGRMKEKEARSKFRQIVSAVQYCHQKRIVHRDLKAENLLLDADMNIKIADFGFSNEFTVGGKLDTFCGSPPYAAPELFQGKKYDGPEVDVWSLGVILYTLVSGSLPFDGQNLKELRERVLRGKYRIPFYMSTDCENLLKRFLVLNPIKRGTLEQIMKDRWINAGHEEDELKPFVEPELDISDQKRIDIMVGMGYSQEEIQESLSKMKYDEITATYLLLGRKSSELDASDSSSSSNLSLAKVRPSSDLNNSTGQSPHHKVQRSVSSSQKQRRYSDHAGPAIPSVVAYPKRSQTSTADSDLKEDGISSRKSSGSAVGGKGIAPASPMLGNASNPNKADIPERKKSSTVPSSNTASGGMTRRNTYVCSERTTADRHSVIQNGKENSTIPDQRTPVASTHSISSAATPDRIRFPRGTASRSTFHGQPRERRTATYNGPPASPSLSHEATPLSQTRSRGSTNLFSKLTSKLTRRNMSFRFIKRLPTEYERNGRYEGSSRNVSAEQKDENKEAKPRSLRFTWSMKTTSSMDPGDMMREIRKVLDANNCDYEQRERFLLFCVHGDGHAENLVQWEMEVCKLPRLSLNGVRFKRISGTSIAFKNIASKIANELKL

[21] = target: Receptor tyrosine-protein kinase erbB-4 (Homo sapiens) (UniProt Q15303); experiment: Inhibition of recombinant HER4 (unknown origin) assessed as residual activity using [gamma-33P]ATP as substrate at 1 uM; procedure, shortened: as §1
[22] = target: Serine/threonine-protein kinase 26 (Homo sapiens) (UniProt Q9P289); experiment: Inhibition of recombinant MST4 (unknown origin) assessed as residual activity using [gamma-33P]ATP as substrate at 1 uM; procedure, shortened: as §2
[23] = target: Inhibitor of nuclear factor kappa-B kinase subunit epsilon (Homo sapiens) (UniProt Q14164); experiment: Inhibition of recombinant IKKepsilon (unknown origin) assessed as residual activity using [gamma-33P]ATP as substrate at 1 uM; procedure, shortened: as §1
Inhibitor of nuclear factor kappa-B kinase subunit epsilon (Homo sapiens), sequence (Q14164 whole entry): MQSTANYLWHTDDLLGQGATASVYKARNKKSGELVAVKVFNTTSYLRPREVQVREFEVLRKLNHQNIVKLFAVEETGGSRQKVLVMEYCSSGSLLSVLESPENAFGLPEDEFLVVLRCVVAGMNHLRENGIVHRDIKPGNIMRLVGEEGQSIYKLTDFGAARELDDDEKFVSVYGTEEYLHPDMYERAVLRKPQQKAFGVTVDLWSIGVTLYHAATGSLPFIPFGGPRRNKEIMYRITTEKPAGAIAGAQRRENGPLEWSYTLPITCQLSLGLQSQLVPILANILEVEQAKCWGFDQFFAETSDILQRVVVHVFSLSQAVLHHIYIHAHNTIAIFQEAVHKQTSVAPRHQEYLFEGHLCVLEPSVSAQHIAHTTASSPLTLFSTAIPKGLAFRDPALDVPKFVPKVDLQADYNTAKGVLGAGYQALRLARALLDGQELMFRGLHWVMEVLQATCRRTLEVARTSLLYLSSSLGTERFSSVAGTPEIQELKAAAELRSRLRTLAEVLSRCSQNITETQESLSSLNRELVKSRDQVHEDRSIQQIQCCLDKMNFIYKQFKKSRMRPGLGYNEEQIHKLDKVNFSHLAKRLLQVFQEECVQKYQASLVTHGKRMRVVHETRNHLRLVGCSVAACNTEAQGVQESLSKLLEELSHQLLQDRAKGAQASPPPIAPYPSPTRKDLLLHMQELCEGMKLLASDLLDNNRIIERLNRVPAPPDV

[24] = target: Tyrosine-protein kinase Lck (Homo sapiens) (UniProt P06239); experiment: Inhibition of recombinant LCK (unknown origin) assessed as residual activity using [gamma-33P]ATP as substrate at 1 uM; procedure, shortened: as §2
[25] = target: Mitogen-activated protein kinase 1 (Homo sapiens) (UniProt P28482); experiment: Inhibition of recombinant ERK2 (unknown origin) assessed as residual activity using [gamma-33P]ATP as substrate at 1 uM; procedure, shortened: as §1
[26] = target: Ephrin type-A receptor 2 (Homo sapiens) (UniProt P29317); experiment: Inhibition of recombinant EPH-A2 (unknown origin) assessed as residual activity using [gamma-33P]ATP as substrate at 1 uM; procedure, shortened: as §1
[27] = target: Serine/threonine-protein kinase pim-3 (Homo sapiens) (UniProt Q86V86); experiment: Inhibition of recombinant PIM3 (unknown origin) assessed as residual activity using [gamma-33P]ATP as substrate at 1 uM; procedure, shortened: as §2

## CC[C@H](CO)Nc1nc(NC(=N)N)c2ncn(C(C)C)c2n1
[1]
  Activity: 38%
[2]
  Activity: 27%
[3]
  Activity: 119%
[4]
  Activity: 49%
[5]
  Activity: 53%
[6]
  Activity: 41%
[7]
  Activity: 85%
[8]
  Activity: 29%
[9]
  Activity: 16%
[10]
  Activity: 16%
[11]
  Activity: 2%
[12]
  Activity: 26%
[13]
  Activity: 72%
[14]
  Activity: 53%
[15]
  Activity: 17%
[16]
  Activity: 77%
[17]
  Activity: 37%
[18]
  Activity: 45%
[19]
  Activity: 27%
[20]
  Activity: 24%
[21]
  Activity: 27%
[22]
  Activity: 42%
[23]
  Activity: 66%
[24]
  Activity: 13%
[25]
  Activity: 32%
[26]
  Activity: 22%
[27]
  Activity: 64%

## CC[C@@H](CO)Nc1nc(NC(=N)N)c2ncn(C(C)C)c2n1
[1]
  Activity: 24%
[2]
  Activity: 16%
[3]
  Activity: 122%
[4]
  Activity: 32%
[5]
  Activity: 39%
[6]
  Activity: 48%
[7]
  Activity: 71%
[8]
  Activity: 22%
[9]
  Activity: 18%
[10]
  Activity: 16%
[11]
  Activity: 2%
[12]
  Activity: 17%
[13]
  Activity: 88%
[14]
  Activity: 48%
[15]
  Activity: 13%
[16]
  Activity: 67%
[17]
  Activity: 23%
[18]
  Activity: 38%
[19]
  Activity: 19%
[20]
  Activity: 17%
[21]
  Activity: 29%
[22]
  Activity: 40%
[23]
  Activity: 52%
[24]
  Activity: 12%
[25]
  Activity: 15%
[26]
  Activity: 17%
[27]
  Activity: 44%
